This passage reports Activity and logD results from ChEMBL document CHEMBL4265908, “Structure-activity and structure-property relationships of novel Nrf2 activators with a 1,2,4-oxadiazole core and their therapeutic effects on acetaminophen (APAP)-induced acute liver injury” (Eur J Med Chem, 2018).

Activity calls are given as the source filed them. No cut-off for these calls is given here.

The target in data set [1] is T1, Nuclear factor erythroid 2-related factor 2 (Homo sapiens) (UniProt Q16236).
T1 sequence (whole entry): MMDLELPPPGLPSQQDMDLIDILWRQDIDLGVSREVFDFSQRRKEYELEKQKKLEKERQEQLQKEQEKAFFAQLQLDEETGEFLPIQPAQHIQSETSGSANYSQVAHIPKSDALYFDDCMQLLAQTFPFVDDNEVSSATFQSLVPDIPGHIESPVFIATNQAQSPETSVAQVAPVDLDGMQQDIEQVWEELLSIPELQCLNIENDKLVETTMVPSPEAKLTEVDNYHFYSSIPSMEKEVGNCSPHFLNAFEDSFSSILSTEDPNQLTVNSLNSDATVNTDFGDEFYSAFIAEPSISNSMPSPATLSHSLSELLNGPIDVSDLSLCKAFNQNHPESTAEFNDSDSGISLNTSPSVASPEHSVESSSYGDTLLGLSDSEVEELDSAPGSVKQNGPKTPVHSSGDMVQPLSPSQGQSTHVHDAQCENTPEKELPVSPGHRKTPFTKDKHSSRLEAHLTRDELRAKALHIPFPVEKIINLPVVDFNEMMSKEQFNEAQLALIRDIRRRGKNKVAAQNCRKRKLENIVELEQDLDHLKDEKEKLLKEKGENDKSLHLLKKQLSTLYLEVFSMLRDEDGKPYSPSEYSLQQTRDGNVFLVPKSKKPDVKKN
Description: Activation of Nrf2 in human HepG2-ARE-C8 cells assessed as induction of ARE-mediated luciferase activity at 20 uM after 24 hrs by luciferase reporter gene assay relative to control. It is filed as cell-based. Summed up: (§1)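 HepG2-ARE-C8 cells stably carrying ARE-luciferase, grown in DMEM with 10% FBS at 37 °C and 5% CO2. Seeded at 5 × 10^4 cells/well, left overnight, then given compound diluted from a 10 mM DMSO stock for 24 h. Cells lysed and luciferase read as RLU. Inductivity = (RLUtest − RLUblank)/(RLUcontrol − RLUblank), with DMSO as control. Mean ± SEM of three experiments.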

In data set [2] the target is T1, Nuclear factor erythroid 2-related factor 2 (Homo sapiens). Description: Activation of Nrf2 in human HepG2-ARE-C8 cells assessed as induction of ARE-mediated luciferase activity at 40 uM after 24 hrs by luciferase reporter gene assay relative to control. It is filed as cell-based. Summed up: as §1
(In general: In a reporter assay the amount or activity of a reporter protein is the signal.)

Data set [3] has the same target. Description: Activation of Nrf2 in human HepG2-ARE-C8 cells assessed as induction of ARE-mediated luciferase activity at 80 uM after 24 hrs by luciferase reporter gene assay relative to control. Format: cell-based. In a few lines: as §1
For data set [4] the target is unchanged. Description: Activation of Nrf2 in human LO2 cells cotreated with Nrf2 siRNA assessed as increase in NQO1 mRNA expression level at 20 uM by qRT-PCR analysis. Format: cell-based. Summed up: (§2)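 LO2 cells plated at 7 × 10^5 per 60 mm dish and transfected with 50 nM Nrf2 siRNA (scrambled siRNA as control). After 24 h, fresh medium was added and cells grown a further 48 h. Then 20 μM compound for 12 h. Nrf2, NQO1, GCLM and HO-1 mRNA measured by qRT-PCR, normalized to GAPDH, as fold over control.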

Data set [5] shares this target. Description: Activation of Nrf2 in human LO2 cells cotreated with Nrf2 siRNA assessed as increase in GCLM mRNA expression level at 20 uM by qRT-PCR analysis. Format: cell-based. In a few lines:
as §2
(In general: In qPCR the cycle at which signal appears reflects the starting amount.)

For data set [6] the target is unchanged. Description: Activation of Nrf2 in human LO2 cells assessed as increase in Nrf2 mRNA expression level by qRT-PCR analysis. Format: cell-based. Summed up:
(§3)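 LO2 cells in DMEM with 10% FBS were exposed to 0, 2.5, 5, 10, 20 or 40 μM compound for 12 h. Transcripts measured by qRT-PCR: 40 cycles of 95 °C for 5 s and 60 °C for 30 s. Normalized to GAPDH and expressed as fold over the untreated control. Mean ± SD, n = 3.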

The target is the same in data set [7]. Description: Activation of Nrf2 in human LO2 cells assessed as increase in NQO1 mRNA expression level by qRT-PCR analysis. It is filed as cell-based. In a few lines:
as §3

Data set [8] shares this target. The data set can be described thus: Activation of Nrf2 in human LO2 cells assessed as increase in GCLM mRNA expression level by qRT-PCR analysis. It is filed as cell-based. Summed up:
as §3

Data set [9] has the same target. Description: Induction of Nrf2 nuclear translocation in human LO2 cells assessed as Nrf2 binding to antioxidant response element after 12 hrs by DAPI staining based immunofluorescence assay. Format: cell-based. In a few lines: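 LO2 cells grown on coverslips for 24 h, then treated 12 h with compound (5 or 20 μM); 80 μM tBHQ served as reference. Cells fixed, probed with anti-Nrf2 and a DyLight 488 anti-rabbit secondary, nuclei stained with DAPI. Imaged by confocal microscopy.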

Data set [10] can be described thus: Lipophilicity, log D of the compound at pH 7.4 by potentiometric titration method. Format: physicochemical. To be noted: buffer. Summed up:
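Intrinsic aqueous solubility and logD at pH 7.4 determined by Avdeef-Bucher potentiometric titration on a pION Gemini Profiler.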

For data set [11], the system named is Mus musculus. Description: In vivo activation of Nrf2 in APAP-induced liver injury in C57BL/6 mouse assessed as increase in NQO1 protein expression level at 10 to 100 mg/kg, ip administered for 7 consecutive days followed by APAP challenge 1 hr post last compound dose and measured after 24 hrs by Western blot analysis. Format: functional, organism-based. Summed up:
(§4)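 Female C57BL/6 mice (20–25 g, n = 10/group) received 10, 50 or 100 mg/kg/day ip in saline for 7 days. One hour after the last dose they received APAP 300 mg/kg in saline. Killed 24 h later. Serum ALT/AST by kit. Liver homogenates (pH 7.0 phosphate) used for GSH (A420, μmol/g protein), GST (A412, U/mg protein) and SOD. Liver also analyzed by western blot (β-actin normalized), qRT-PCR (GAPDH normalized) and H&E.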

The test system of data set [12] is Mus musculus. The data set can be described thus: In vivo activation of Nrf2 in APAP-induced liver injury in C57BL/6 mouse assessed as increase in NQO1 mRNA expression level administered ip for 7 consecutive days followed by APAP challenge 1 hr post last compound dose and measured after 24 hrs by qRT-PCR analysis. It is filed as functional, organism-based. Summed up:
as §4

The subject of data set [13] is Mus musculus. The data set can be described thus: In vivo activation of Nrf2 in APAP-induced liver injury in C57BL/6 mouse assessed as increase in HO-1 mRNA expression level administered ip for 7 consecutive days followed by APAP challenge 1 hr post last compound dose and measured after 24 hrs by qRT-PCR analysis. It is filed as functional, organism-based. Summed up: as §4

For data set [14], the system named is Mus musculus. Description: In vivo activation of Nrf2 in APAP-induced liver injury in C57BL/6 mouse assessed as increase in GCLM mRNA expression level administered ip for 7 consecutive days followed by APAP challenge 1 hr post last compound dose and measured after 24 hrs by qRT-PCR analysis. It is filed as functional, organism-based. Summed up: as §4
In data set [15] the test system is Mus musculus. The data set can be described thus: Hepatoprotective activity against APAP-induced liver injury in C57BL/6 mouse assessed as increase in GST levels administered ip for 7 consecutive days followed by APAP challenge 1 hr post last compound dose and measured after 24 hrs. It is filed as functional, organism-based. Summed up:
as §4

Data set [16] concerns Mus musculus. The data set can be described thus: Hepatoprotective activity against APAP-induced liver injury in C57BL/6 mouse assessed as increase in SOD levels administered ip for 7 consecutive days followed by APAP challenge 1 hr post last compound dose and measured after 24 hrs by NBT assay. It is filed as functional, organism-based. In a few lines:
as §4

Regarding `Cc1ccc(-c2noc(-c3ccc(F)c(F)c3)n2)cn1`, the Activity is 24.7 in data set [1]; 48.7 in data set [2]; 59.5 in data set [3]; “Dose-dependent effect” in data set [6]; “Dose-dependent effect” in data set [7]; “Dose-dependent effect” in [8]. In addition, the Activity entry (in data set [9]; in the data set on Mus musculus [12]; in the data set on Mus musculus [13]; in the data set on Mus musculus [14]; in the data set with Mus musculus [15]; in the data set with Mus musculus [16]) was “Dose-dependent effect” each time. Besides, the outcome (in data set [4]; in data set [5]; in the data set on Mus musculus [11]) was Active. The compound further yielded a pH-dependent lipophilicity (logD) in [10] of 3.07.

One may read the logD as lipophilicity at a set pH, counting ionised and neutral species.
